Source: PubChem BioAssay
Calb biofilm kill: clotrimazole potentiators killing C. albicans biofilm, primary screen, 4-compound mixtures. inhibition, % at 7.6 µM. C. albicans biofilm persisters + clotrimazole, fluorescence viability; primary screen in compound mixtures of four per well. AID 1242, 2008. hit rate 0.02% among 120,000;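 active = inhibition above 30.3% in the primary screen of four-compound pools, then above 30% when the compound was retested; inconclusive = passed the primary limit but could not be retested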;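 note: compounds exposed to preformed 24 h biofilms for 48 h; 0% = untreated biofilm control and 100% = clotrimazole plus chlorhexidine kill blank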
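Test system: C. albicans biofilms. Buffer or medium: RPMI/MOPS medium, pH 7.0. Timing: 48 h compound exposure at 37 °C. Technique: Alamar Blue fluorescence. Evaluation: percent inhibition of biofilm viability.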
ROMK primary: ROMK potassium channel modulators, primary screen, cell-based, thallium flux, MLSMR library. Tet-inducible ROMK, thallium flux fluorescence; actives lie on both sides. B-score at 10 µM. hit rate 2% among 130,000;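 active = signal ratio slope over the read window, or its plate-corrected B-score, at least 3 SD from the plate mean, either direction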;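 note: B-score of the F/F0 ratio slope over 7 to 12 s after thallium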
Target sequence (P48048 whole entry, looked up): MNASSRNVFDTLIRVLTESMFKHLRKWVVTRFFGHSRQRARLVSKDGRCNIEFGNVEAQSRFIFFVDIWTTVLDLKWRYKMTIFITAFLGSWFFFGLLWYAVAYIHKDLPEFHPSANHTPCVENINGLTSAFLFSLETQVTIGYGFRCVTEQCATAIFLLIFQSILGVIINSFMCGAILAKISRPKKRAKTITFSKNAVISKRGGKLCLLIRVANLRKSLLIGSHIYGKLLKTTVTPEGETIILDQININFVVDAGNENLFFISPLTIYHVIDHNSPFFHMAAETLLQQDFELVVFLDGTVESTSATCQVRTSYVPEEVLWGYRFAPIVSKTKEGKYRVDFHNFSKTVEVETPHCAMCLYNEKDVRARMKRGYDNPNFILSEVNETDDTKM
ROMK hit retest: ROMK channel modulator hit retest, confirmation, cell-based, thallium flux, duplicate, resupplied hits; shares compounds with ROMK primary; fluorescence ratio; hits give low values; normalized thallium flux (F/F0 slope) at 10 µM; hit rate 54% among 3,000; AID 1917, 2009;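 active = Flux at 10 µM at least 3 SD below or above vehicle control mean in one or both replicates; inconclusive = no clear call, values can overlap the other calls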
Numbers without * were called inactive; ? = inconclusive; / = no result shown. The entries come from a sample that favours hits as a whole.

SMILES | Calb biofilm kill | ROMK primary | ROMK hit retest
C/C(=N\Nc1ccc2nncn2n1)c1ccc(Br)s1 | 15 | 0.028 | /
CC(C)CC(=O)NC(=S)Nc1ccccc1N1CCCC1 | 19 | / | /
Cc1ccc2oc(=O)n(CCOc3ccccc3)c2c1 | 9 | -3.5* | 0.057*
CC(=O)c1c(C)[nH]c(-c2ccccc2)c1C | 10 | / | /
Fc1ccc(-n2cc(-c3ccccc3)c3c(NN4CCOCC4)ncnc32)cc1 | 11 | -4.2* | 0.048*
N#CC1=C(N)NC(SCC(=O)c2ccc(Br)cc2)=C(C#N)C12CCCCC2 | 7 | -0.85 | /
CCOC(=O)c1ccc(NC(=O)COc2ccc(-n3cnnn3)cc2)cc1 | / | 1.4 | 0.089
C/C=C/c1ccc(OCC(=O)OCC)c(OC)c1 | 12 | 0.32 | /
CCN(CC)CCCNC(=S)N(Cc1cccs1)Cc1cc2cc3c(cc2[nH]c1=O)OCCO3 | 24 | -11* | 0.055*
CCOC(=O)c1c(C)[nH]c(C2=NNC(=Nc3ccccc3OC)SC2)c1C | 23 | / | /
Cc1c(NC(=O)c2cc(-c3cccs3)nc3ccccc23)c(=O)n(-c2ccccc2)n1C | 13 | 0.0017 | /
O=C(/C=C\c1ccco1)Oc1cccc2cccnc12 | -3 | -22* | 0.086
COc1cc2nc(CSc3ncn[nH]3)[nH]c(=O)c2cc1OC | 3 | -0.25 | /
Cc1noc(C)c1NC(=O)NCCN1CCN(Cc2ccccc2)CC1 | 23 | / | /
Brc1ccc2c(c1)CNc1c(ncnc1N1CCOCC1)O2 | / | / | 0.082
Cn1nc(C(F)(F)F)c(C#N)c1N1CCN(c2ccccc2)CC1 | / | -3.1* | 0.063*
O=C(/C=C/c1ccc([N+](=O)[O-])cc1)NCc1ccccn1 | 10 | 0.95 | /
Cc1ccc(-n2c3nc(=O)[nH]c(=O)c-3cc3cc([N+](=O)[O-])ccc32)cc1 | 24 | -6.6* | 0.038*
CC1CCCCC1NC(=O)/C(C#N)=C/c1ccc(F)c(F)c1 (stereo unspecified) | 15 | -3* | 0.05*
CCCC(c1nnnn1Cc1ccc(F)cc1)N1CCN(C)CC1 (stereo unspecified) | 17 | 1 | /
O=C(c1cc(Sc2ccc(Cl)cc2)nc2ccccc12)N1CCN(c2ccccn2)CC1 | 13 | 0.06 | /
CCN1CCN(C(c2ccc(F)cc2)c2nnnn2Cc2ccc3c(c2)OCO3)CC1 (stereo unspecified) | 12 | 0.26 | /
Cc1cc(C)c2c(=O)[nH]cnc2n1 | 8 | 0.46 | /
Cc1cc(/C=C2\NC(=O)NC2=O)c(C)n1-c1cccnc1 | 14 | / | /
Cc1ccc(C(=O)O)cc1N=Cc1cc(Br)cc(Br)c1O | 13 | 5.1* | 0.11*
SMILES | Calb biofilm kill | ROMK primary | ROMK hit retest
C=C1C(=O)C=C2CN(C(=O)c3ccccc3)[C@@](Cc3ccc(F)cc3)(C(=O)OC)[C@@H]12 | -1 | -4.4* | 0.05*
COc1ccc(-n2c(-c3ccc(Br)cc3)c[n+]3c2CCc2ccccc2-3)cc1 | 25 | -2.5 | /
CC1CN(S(=O)(=O)c2cccc(C(F)(F)F)c2)CC(C)O1 (stereo unspecified) | 12 | / | /
CC(C(=O)N1CCOCC1)N1C(=O)c2ccccc2C1=O (stereo unspecified) | / | 0.68 | /
CN(C)C(CNC(=O)c1cc(S(=O)(=O)N(C)c2ccccc2)ccc1Cl)c1ccccc1 (stereo unspecified) | 20 | / | /
CCCN(C#N)c1nc(NCC)nc(NC(C)C)n1 | / | -0.61 | /
COC(=O)N/N=C/c1cn(Cc2ccccc2Cl)c2ccccc12 | 11 | -1.1 | /
Oc1ccc(C2C=C(c3ccc(F)cc3)Nc3ncnn32)cc1 (stereo unspecified) | 9 | / | /
O=C(O)CNC(=S)N(Cc1ccccc1Cl)C1CCCC1 | 13 | -0.8 | /
O=C(O)Cc1ccc(NC(=O)c2cccc(NC(=O)c3ccco3)c2)cc1 | 4 | -0.13 | /
O=C(NC1=NCCS1)C12CC3CC(C1)CC(C(=O)NC1=NCCS1)(C3)C2 | / | 0.21 | /
O=C(/C=C/c1ccc([N+](=O)[O-])cc1)NCCSc1ccccc1 | / | / | ?
CCOc1ccc(/C=C(\C#N)C(=O)Nc2cccnc2)cc1 | 17 | / | /
CS(=O)(=O)c1ccc(S(=O)CC(=O)OCc2ccccc2)c([N+](=O)[O-])c1 (stereo unspecified) | 6 | -5.3* | 0.053*
Fc1ccccc1Sc1ccccc1CNC1=NCCN1 | 8 | -0.79 | /
COc1cccc(C2=NN(C(=O)CCCC(=O)O)C(c3cccs3)C2)c1 (stereo unspecified) | 18 | -0.49 | /
COC(=O)c1c(NC(=O)CN2CCCc3ccccc32)sc(C)c1C | 6 | / | /
COc1ccc(CNC(=O)[C@H](C)NC(=O)C2CCN(S(=O)(=O)c3ccc(C)cc3)CC2)cc1 | / | 0.67 | 0.075
CCC(=O)c1ccc(OC(C)C(=O)NC2(C#N)CCCCC2)cc1 (stereo unspecified) | -2 | 0.17 | /
O=C(OCC(=O)N1CCCCCC1)c1ccc(Cl)c(S(=O)(=O)N2CCCC2)c1 | -1 | -0.091 | /
CCOC(=O)c1ccc(Oc2nc(NC)nc(SC)n2)cc1 | / | 0.0033 | /
CCOC(=O)CCS(=O)(=O)c1nc(-c2ccccc2)cc(C(F)(F)F)n1 | / | -4.4* | 0.055*
COc1cc(OC)nc(NC(=O)NS(=O)(=O)c2ccc(F)cc2)n1 | 0 | / | /
CSCCC(NS(=O)(=O)c1ccc(Cl)cc1)C(=O)OCC(=O)N1CCOCC1 (stereo unspecified) | / | 6.3* | 0.094
Cc1cc(C)n(-c2ccc(C(=O)Nc3cccc(S(=O)(=O)N4CCCC4)c3)cc2)n1 | 10 | -0.18 | /
SMILES | Calb biofilm kill | ROMK primary | ROMK hit retest
Cc1cccc(NC(=S)N(CCN(C)C)Cc2cc3cc(C)cc(C)c3[nH]c2=O)c1 | 11 | -4.9* | 0.06*
CCOc1ncnc2c1sc1nc(C)cc(C)c12 | 5 | 0.58 | /
COC(=O)c1ccc(NC(=S)NNC(=O)c2ccccc2)cc1 | 60 | 0.94* | 0.082
O=C1NCC(CN(c2ccccc2)c2ccccc2)O1 (stereo unspecified) | / | -0.58 | /
Cc1ccc(S(=O)(=O)N2CCC(=O)N(C(COCc3cccc(C)c3)Cc3ccccc3)CC2)cc1 (stereo unspecified) | 1 | -1.7 | /
Nn1cc(-c2ccccc2)nc1SCC(=O)Nc1ccc2c(c1)OCO2 | 19 | -1.4 | /
N/C(=N\OC(=O)c1cccc(Cl)c1)c1ccccn1 | 9 | 0.46 | /
Cc1ccc(S(=O)(=O)N2CCC(=O)N(C(COCc3ccc(C(F)(F)F)cc3)Cc3ccccc3)CC2)cc1 (stereo unspecified) | -4 | -6.7* | 0.075
Cc1ccc(/C=[N+](\[O-])c2ccc(N(C)C)cc2)c2nsnc12 | 7 | / | 0.047*
Cc1ccc(NC(=O)CSc2nnc(Cc3ccccc3)o2)cc1 | 19 | -0.48 | /
CCCC(=O)Nc1sc2c(c1C(=O)OC)C(C(=O)OC)CC2 (stereo unspecified) | 14 | / | /
Fc1cnc(N2CCOCC2)nc1N1CCOCC1 | 10 | 0.088 | /
O=C1c2cccc3cccc(c23)C(=O)N1CC1CCN(CC(O)COCc2ccc3c(c2)OCO3)CC1 (stereo unspecified) | -14 | -2.9 | /
CC(C)(C)C1=CC(=O)C(=O)C(C(C)(C)C)=C1 | 16 | -2.3* | 0.058*
COc1cc(N2CCCC2)c(OC)cc1/C=C(/C#N)c1cccc(F)c1 | / | -2.4 | /
CN1CCS/C1=C/C=C1\SC(=S)N(CC(=O)O)C1=O | 6 | / | /
CC1=NN(c2ccccc2)C(=O)/C1=C\c1cn(-c2ccccc2)nc1C | 4 | 0.47 | /
COCCCn1c(C)nc2c(c1=O)c1nc3ccccc3nc1n2CCc1ccccc1 | / | -4* | 0.05*
Cc1cccc(NC(=O)Cn2c(=O)n(CCc3c[nH]c4ccccc34)c(=O)c3cccnc32)c1 | 7 | 0.97 | /
